# Results reported in ChEMBL document CHEMBL4622841, “Structural modifications of indolinones bearing a pyrrole moiety and discovery of a multi-kinase inhibitor with potent antitumor activity” (Bioorg Med Chem, 2020).
# The source made the active and inactive calls. No cut-off for these calls is given here.
# What was measured:
# HT-29 [1] = assay: Inhibition of colony formation in human HT-29 cells measured after 14 days by crystal violet staining-based assay; format: functional, cell-based
# Method in brief: (§1)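 Cells plated and exposed to test agent at a range of concentrations for 14 days, then colonies counted. Colony formation expressed relative to vehicle-treated cells as mean ± SEM. Significance versus vehicle by unpaired two-tailed Student's t-test.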
# MKN-74 [2] = assay: Induction of apoptosis in human MKN74 cells incubated for 72 hrs by Annexin-V-FITC/propidium iodide staining-based flow cytometric analysis; format: functional, cell-based
# MKN-74 [3] = assay: Induction of apoptosis in human MKN74 cells assessed as necrotic cells at 1 uM incubated for 72 hrs by Annexin-V-FITC/propidium iodide staining-based flow cytometric analysis (reference value: 6.29%); format: functional
# [4] = target: T1, Serine/threonine-protein kinase Chk1 (Homo sapiens, UniProt O14757); assay: Inhibition of CHK (unknown origin) using FAM-labeled peptide and ATP as substrate preincubated for 10 mins followed by substrate addition measured after 1 hr by mobility shift assay
# T1 sequence (O14757 whole entry): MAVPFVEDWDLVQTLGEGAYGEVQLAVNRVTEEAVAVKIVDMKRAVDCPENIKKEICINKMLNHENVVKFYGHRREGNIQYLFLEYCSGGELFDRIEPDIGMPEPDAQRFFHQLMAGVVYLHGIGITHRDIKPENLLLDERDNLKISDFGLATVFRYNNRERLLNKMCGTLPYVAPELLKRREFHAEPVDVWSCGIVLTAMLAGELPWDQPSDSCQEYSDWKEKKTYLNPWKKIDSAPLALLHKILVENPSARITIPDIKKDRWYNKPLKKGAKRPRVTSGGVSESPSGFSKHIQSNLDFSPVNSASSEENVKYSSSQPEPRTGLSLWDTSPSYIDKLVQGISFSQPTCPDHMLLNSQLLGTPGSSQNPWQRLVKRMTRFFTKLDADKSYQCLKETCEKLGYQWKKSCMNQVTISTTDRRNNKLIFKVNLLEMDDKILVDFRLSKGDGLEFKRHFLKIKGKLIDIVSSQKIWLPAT
# [5] = target: Cyclin-dependent kinase 4 (Homo sapiens, UniProt P11802); assay: Inhibition of CDK4 (unknown origin) at 1 uM using FAM-labeled peptide and ATP as substrate preincubated for 10 mins followed by substrate addition measured after 1 hr by mobility shift assay
# Cyclin-dependent kinase 4, sequence (P11802 whole entry): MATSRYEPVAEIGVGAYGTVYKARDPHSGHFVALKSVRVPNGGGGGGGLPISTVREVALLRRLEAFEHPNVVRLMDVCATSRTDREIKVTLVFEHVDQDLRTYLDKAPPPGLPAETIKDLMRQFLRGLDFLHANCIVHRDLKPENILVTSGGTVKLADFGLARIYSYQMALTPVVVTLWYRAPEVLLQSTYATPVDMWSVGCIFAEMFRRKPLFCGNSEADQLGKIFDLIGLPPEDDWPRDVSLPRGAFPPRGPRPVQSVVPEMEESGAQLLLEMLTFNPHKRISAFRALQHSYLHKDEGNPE
# HUVEC = assay: Induction of apoptosis in human HUVEC cells assessed as late apoptotic cells at 3 uM incubated for 48 hrs by Annexin-V-FITC/propidium iodide staining-based flow cytometric analysis (reference value: 3.48%); format: functional
# [6] = target: Serine/threonine-protein kinase B-raf (Homo sapiens, UniProt P15056); assay: Inhibition of B-Raf (unknown origin) at 1 uM using FAM-labeled peptide and ATP as substrate preincubated for 10 mins followed by substrate addition measured after 1 hr by mobility shift assay
# Serine/threonine-protein kinase B-raf, sequence (P15056 whole entry): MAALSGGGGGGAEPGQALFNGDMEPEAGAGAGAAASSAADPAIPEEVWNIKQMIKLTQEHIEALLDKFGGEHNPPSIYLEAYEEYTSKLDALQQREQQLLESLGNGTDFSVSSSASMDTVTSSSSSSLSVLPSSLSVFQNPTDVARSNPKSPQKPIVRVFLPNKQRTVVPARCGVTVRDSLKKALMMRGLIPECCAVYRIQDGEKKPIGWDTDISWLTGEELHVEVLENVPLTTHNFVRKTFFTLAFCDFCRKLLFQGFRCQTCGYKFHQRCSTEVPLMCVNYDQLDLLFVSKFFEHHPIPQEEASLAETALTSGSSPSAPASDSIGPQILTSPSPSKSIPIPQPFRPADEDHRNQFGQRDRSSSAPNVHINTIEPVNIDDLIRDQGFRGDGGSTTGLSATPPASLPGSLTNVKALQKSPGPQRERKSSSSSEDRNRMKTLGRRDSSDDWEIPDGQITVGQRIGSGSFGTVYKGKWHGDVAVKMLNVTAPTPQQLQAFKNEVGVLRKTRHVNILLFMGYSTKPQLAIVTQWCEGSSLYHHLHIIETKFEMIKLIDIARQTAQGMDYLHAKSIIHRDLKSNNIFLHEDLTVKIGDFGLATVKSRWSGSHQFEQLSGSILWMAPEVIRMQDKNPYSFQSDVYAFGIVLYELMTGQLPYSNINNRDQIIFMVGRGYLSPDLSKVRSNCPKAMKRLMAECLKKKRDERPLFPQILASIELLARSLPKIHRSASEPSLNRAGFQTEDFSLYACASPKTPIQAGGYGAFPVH
# HT-29 [7] = assay: Induction of apoptosis in human HT-29 cells assessed as late apoptotic cells at 3 uM incubated for 72 hrs by Annexin-V-FITC/propidium iodide staining-based flow cytometric analysis (reference value: 6.12%); format: functional
# HepG2 [8] = assay: Induction of apoptosis in human HepG2 cells assessed as late apoptotic cells at 3 uM incubated for 72 hrs by Annexin-V-FITC/propidium iodide staining-based flow cytometric analysis (reference value: 2.89%); format: functional
# HepG2 [9] = assay: Induction of apoptosis in human HepG2 cells assessed as late apoptotic cells at 0.3 uM incubated for 72 hrs by Annexin-V-FITC/propidium iodide staining-based flow cytometric analysis (reference value: 2.89%); format: functional
# HepG2 [10] = assay: Induction of apoptosis in human HepG2 cells assessed as early apoptotic cells at 1 uM incubated for 72 hrs by Annexin-V-FITC/propidium iodide staining-based flow cytometric analysis (reference value: 1.08%); format: functional
# MKN-74 [11] = assay: Induction of apoptosis in human MKN74 cells assessed as late apoptotic cells at 0.3 uM incubated for 72 hrs by Annexin-V-FITC/propidium iodide staining-based flow cytometric analysis (reference value: 12.42%); format: functional
# [12] = Intrinsic clearance in mouse liver microsomes; format: ADME, Microsome; settings: read-out: CLH
# MKN-74 [13] = assay: Induction of apoptosis in human MKN74 cells assessed as necrotic cells at 3 uM incubated for 72 hrs by Annexin-V-FITC/propidium iodide staining-based flow cytometric analysis (reference value: 6.29%); format: functional
# HepG2 [14] = assay: Inhibition of receptor tyrosine kinase in human HepG2 cells assessed as reduction in AKT phosphorylation at Ser473 residue after 24 hrs by Western blotting analysis; format: cell-based
# Method in brief: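 Cells cultured overnight, then treated with compound at different concentrations for 24 h. About 1×10⁶ cells harvested and immunoblotted for p-AKT (Ser473), AKT, p-ERK (Thr202/Tyr204), ERK, with GAPDH as loading control. Detection by chemiluminescence and gel imaging. Blots shown are representative of several experiments.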
# [15] = target: T2, Serine/threonine-protein kinase Chk1 (Homo sapiens) (UniProt O14757); assay: Inhibition of CHK (unknown origin) at 1 uM using FAM-labeled peptide and ATP as substrate preincubated for 10 mins followed by substrate addition measured after 1 hr by mobility shift assay
# T2 sequence (whole entry): T1 sequence (O14757 whole entry)
# HT-29 [16] = assay: Antitumor activity against human HT-29 cells xenografted in nu/nu mouse assessed as tumour growth inhibition at 100 mg/kg, po qd for 18 days and measured twice per week by vernier caliper method; format: functional; settings: HT-29, po, 432 h, read-out: TGI
# MKN-74 [17] = assay: Inhibition of colony formation in human MKN74 cells measured after 14 days by crystal violet staining-based assay; format: functional, cell-based; method in brief: as §1
# [18] = target: Vascular endothelial growth factor receptor 2 (Homo sapiens, UniProt P35968); assay: Inhibition of N-terminal GST fused human VEGFR2 cytoplasmic domain (790 to 1356 (end) residues) expressed in baculovirus expression system using FAM-labeled peptide and ATP as substrate preincubated for 10 mins followed by substrate addition measured after 1 hr by mobility shift assay
# Vascular endothelial growth factor receptor 2, sequence (P35968 whole entry, the tested form may be a part): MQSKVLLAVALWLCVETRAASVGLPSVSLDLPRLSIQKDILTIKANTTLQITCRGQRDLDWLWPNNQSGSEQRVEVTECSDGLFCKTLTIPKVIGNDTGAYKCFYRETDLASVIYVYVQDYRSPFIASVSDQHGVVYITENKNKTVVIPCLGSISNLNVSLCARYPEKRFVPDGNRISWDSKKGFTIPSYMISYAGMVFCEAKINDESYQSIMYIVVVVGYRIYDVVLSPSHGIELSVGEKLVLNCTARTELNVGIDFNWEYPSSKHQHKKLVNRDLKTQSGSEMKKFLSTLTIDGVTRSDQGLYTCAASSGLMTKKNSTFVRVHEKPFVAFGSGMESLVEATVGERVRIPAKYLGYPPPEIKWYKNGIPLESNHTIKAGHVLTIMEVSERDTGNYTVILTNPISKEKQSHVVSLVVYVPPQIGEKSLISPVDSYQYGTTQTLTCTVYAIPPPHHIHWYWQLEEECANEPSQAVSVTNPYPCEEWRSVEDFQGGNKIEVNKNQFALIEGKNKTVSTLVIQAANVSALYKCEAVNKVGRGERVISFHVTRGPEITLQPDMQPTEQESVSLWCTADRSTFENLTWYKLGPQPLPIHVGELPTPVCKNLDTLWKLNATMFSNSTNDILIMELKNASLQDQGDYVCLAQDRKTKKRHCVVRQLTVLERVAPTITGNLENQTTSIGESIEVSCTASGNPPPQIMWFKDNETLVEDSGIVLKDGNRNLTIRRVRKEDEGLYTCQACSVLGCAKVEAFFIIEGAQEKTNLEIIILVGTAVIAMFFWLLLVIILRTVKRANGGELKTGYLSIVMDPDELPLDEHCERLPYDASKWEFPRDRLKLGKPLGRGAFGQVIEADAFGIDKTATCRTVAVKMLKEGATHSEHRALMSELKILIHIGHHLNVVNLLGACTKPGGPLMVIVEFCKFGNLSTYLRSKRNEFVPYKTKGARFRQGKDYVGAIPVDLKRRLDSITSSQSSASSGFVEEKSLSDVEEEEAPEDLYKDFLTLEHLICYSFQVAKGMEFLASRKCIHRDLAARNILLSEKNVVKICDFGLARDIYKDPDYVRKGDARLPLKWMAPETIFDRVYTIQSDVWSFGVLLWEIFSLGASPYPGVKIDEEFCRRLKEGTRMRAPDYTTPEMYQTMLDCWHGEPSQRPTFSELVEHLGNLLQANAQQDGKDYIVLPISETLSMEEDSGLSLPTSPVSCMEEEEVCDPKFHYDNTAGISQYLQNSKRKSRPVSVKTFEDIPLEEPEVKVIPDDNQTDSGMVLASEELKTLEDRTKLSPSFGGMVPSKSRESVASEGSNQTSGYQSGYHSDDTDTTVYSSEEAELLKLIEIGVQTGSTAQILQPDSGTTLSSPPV
# MKN-74 [19] = assay: Induction of apoptosis in human MKN74 cells assessed as late apoptotic cells at 3 uM incubated for 72 hrs by Annexin-V-FITC/propidium iodide staining-based flow cytometric analysis (reference value: 12.42%); format: functional
# HT-29 [20] = assay: Induction of apoptosis in human HT-29 cells assessed as early apoptotic cells at 1 uM incubated for 72 hrs by Annexin-V-FITC/propidium iodide staining-based flow cytometric analysis (reference value: 3.18%); format: functional
# [21] = target: Cyclin-dependent kinase 2 (Homo sapiens, UniProt P24941); assay: Inhibition of CDK2 (unknown origin) using FAM-labeled peptide and ATP as substrate preincubated for 10 mins followed by substrate addition measured after 1 hr by mobility shift assay
# MKN-74 [22] = assay: Induction of apoptosis in human MKN74 cells assessed as early apoptotic cells at 0.3 uM incubated for 72 hrs by Annexin-V-FITC/propidium iodide staining-based flow cytometric analysis (reference value: 1.98%); format: functional
# HT-29 [23] = assay: Induction of apoptosis in human HT-29 cells assessed as late apoptotic cells at 1 uM incubated for 72 hrs by Annexin-V-FITC/propidium iodide staining-based flow cytometric analysis (reference value: 6.12%); format: functional
# HepG2 [24] = assay: Induction of apoptosis in human HepG2 cells assessed as early apoptotic cells at 0.3 uM incubated for 72 hrs by Annexin-V-FITC/propidium iodide staining-based flow cytometric analysis (reference value: 1.08%); format: functional
smiles,measurement,setting,value
COC(=O)c1ccc2c(c1)NC(=O)/C2=C(\Nc1ccc(-n2c(C)ccc2CN2CCN(C)CC2)cc1)c1ccccc1,inhibition,HT-29 [1],Dose-dependent effect
same,Activity,MKN-74 [2],Dose-dependent effect
same,Activity,MKN-74 [3],4.52%
same,IC50,[4],> 1000 nM
same,inhibition,[5],inactive
same,Activity,HUVEC,9.06%
same,inhibition,[6],inactive
same,Activity,HT-29 [7],88.27%
same,Activity,HepG2 [8],64.56%
same,Activity,HepG2 [9],4.64%
same,Activity,HepG2 [10],17.61%
same,Activity,MKN-74 [11],16.86%
same,CLint scaled,[12],436 mL/min/kg
same,Activity,MKN-74 [13],4.15%
same,inhibition,HepG2 [14],Dose-dependent effect
same,inhibition,[15],inactive
same,inhibition in vivo at 100 mg/kg,HT-29 [16],13.4%
same,inhibition,MKN-74 [17],Dose-dependent effect
same,IC50,[18],6.5 nM
same,Activity,MKN-74 [19],79.51%
same,Activity,HT-29 [20],1.52%
same,IC50,[21],> 1000 nM
same,Activity,MKN-74 [22],2.41%
same,Activity,HT-29 [23],37.8%
same,Activity,HepG2 [24],1.81%
